Molecules are shown by their SMILES. Where a SMILES comes first, the peptide text is derived from it. [ ]: non-standard residue; d: D form. The star is where a group is joined. X1 = COc1cccc2c1C(=O)c1c(O)c3c(c(O)c1C2=O)C[C@@](O)(/C(C)=N/OCC(=O)*)C[C@@H]3O[C@H]1C[C@H](N)[C@H](O)[C@H](C)O1; Phe(4-Cl) = N[C@@H](Cc1ccc(Cl)cc1)C(=O)O

Results on 3 molecules are retold here after ChEMBL document CHEMBL4350976, “Sequence modification of heptapeptide selected by phage display as homing device for HT-29 colon cancer cells to improve the anti-tumour activity of drug delivery systems” (Eur J Med Chem, 2019).

Series [1] in a line: Drug metabolism in rat liver lysosomes homogenate assessed as increase in Dau = Aoa-Leu-OH metabolite formation at 0.05 ug/ul after 1 hr by LC-MS analysis. It counts as ADME, subcellular, Lysosome. Conditions: tissue homogenate; call rule not given here. In outline: (§1)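 Conjugates and rat liver lysosomal homogenate were each used at 0.05 µg/µL. Samples were taken at 0, 1, 3, 6 and 24 h. Metabolites were identified by LC-MS on a C18 column with a formic acid/acetonitrile gradient.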

The nature of series [2]: Solubility of compound. It counts as physicochemical.
The test system of series [3] is HT-29. Briefly: Cytostatic activity against human HT-29 cells preincubated for 24 hrs under serum free condition followed by compound washout and further incubation for 48 hrs in presence of serum by MTT assay. In kind it is functional, cell-based. An outline of the steps:
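HT-29 cells were exposed to the compound for 24 h, washed, and kept a further 48 h. Viability was read by MTT. Absorbances were normalized to untreated controls and fitted by nonlinear regression to dose-response curves to give IC50.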
On the technique in general: Formazan colour is commonly taken as a measure of viable cells.

Series [4] is described as follows: Stability in serum free medium at 30 uM incubated for 3 hrs by LC/MS analysis. An outline of the steps: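 Conjugates (30 μM) were incubated at 37 °C in serum-free medium. Samples were taken at 0 and 3 h, quenched with acetic acid, lyophilised, desalted on C18 spin columns and analysed by LC-MS.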
The nature of series [5]: Retention time of the compound using 0.1% TFA in water and 0.1% TFA in acetonitrile-water (80:20 v/v) as eluents by RP-HPLC analysis. In kind it is physicochemical. An outline of the steps:
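Analytical RP-HPLC. Eluent A was 0.1% TFA in water and eluent B was 0.1% TFA in acetonitrile-water (80:20, v/v). Gradient: 0% B held to 5 min, then to 90% B at 50 min. Flow 1 mL/min, detection at 220 nm. The column was a Phenomenex Aeris Peptide XB-C18 (250×4.6 mm, 3.6 μm) or a Nucleosil C18 (5 μm, 100 Å, 250×4.6 mm), depending on the conjugate series.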

The nature of series [6]: Drug uptake in human HT-29 cells assessed as increase in fluorescence intensity at 6.25 to 100 uM incubated for 3 hrs by flow cytometry. It counts as ADME, cell-based. Conditions: ht-29, 3 h. In outline: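 HT-29 cells were incubated for 3 h with conjugates at 6.25–100 µM. Cellular uptake of Dau fluorescence was measured by flow cytometry, in duplicate.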
(In general: In flow cytometry, cells or beads pass a laser one at a time.)

The nature of series [7]: Stability in 2.5% fetal bovine serum containing medium at 30 uM measured after 24 hrs by LC/MS analysis. To be noted: cattle. It counts as ADME, cell-free, Bos taurus. In outline:
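Conjugates (30 μM) were incubated at 37 °C in medium containing 2.5% FBS. Samples were taken at 0, 3, 6 and 24 h, quenched with acetic acid, lyophilised, desalted on C18 spin columns and analysed by LC-MS. Cleavage products were identified by mass.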

Series [8] in a line: Drug metabolism in rat liver lysosomes homogenate assessed as Dau-containing metabolite formation at 0.05 ug/ul after 24 hrs by LC-MS analysis. To be noted: tissue homogenate. In kind it is ADME, subcellular, Lysosome. In outline:
as §1

Series [9] can be described thus: Drug uptake in human HT-29 cells at 100 uM incubated for 3 hrs by flow cytometry relative to control. To be noted: ht-29, 3 h. In kind it is ADME, cell-based. An outline of the steps:
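HT-29 cells were exposed to 100 µM conjugate for 3 h. Flow cytometry recorded the percentage of Dau-positive cells and the mean fluorescence intensity, in duplicate.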

The nature of series [10]: Drug uptake in human HT-29 cells assessed as increase in fluorescence intensity at 25 uM incubated for 3 hrs by flow cytometry. To be noted: ht-29, 3 h. In kind it is ADME, cell-based.
Series [11] deals with HT-29. Briefly: Cytotoxicity against human HT-29 cells assessed as reduction in cell viability by measuring decrease in fluorescence intensity at 100 uM incubated for 3 hrs by flow cytometry. In kind it is cell-based. Conditions: ht-29, 3 h.

The term IC50 denotes the concentration at which inhibition is half-maximal. For `COc1cccc2c1C(=O)c1c(O)c3c(c(O)c1C2=O)C[C@@](O)(/C(C)=N/OCC(=O)N[C@@H](CC(C)C)C(=O)N[C@@H](CCCNC(=N)N)C(=O)N[C@@H](CCCNC(=N)N)C(=O)N[C@@H](Cc1ccc(O)cc1)C(=O)N[C@H](C(=O)N[C@@H](Cc1cnc[nH]1)C(=O)N[C@@H](CC(C)C)C(=O)N[C@@H](Cc1ccccc1)C(=O)N[C@@H](Cc1ccc(O)cc1)C(=O)N[C@@H](CC(C)C)C(=O)N[C@H](C(N)=O)[C@@H](C)O)C(C)C)C[C@@H]3O[C@H]1C[C@H](N)[C@H](O)[C@H](C)O1` (X1-LRRYVHLFYLT-NH2), the Drug metabolism result in series [1] and in [8] was “Metabolite_Detected” in each case. For the same molecule, the solubility entry in series [2] is “Soluble”. In the series with HT-29 [3], the concentration for half-maximal inhibition (IC50) stood at 3.2 µM. For the same molecule, the Stability result in [4] and in series [7] was “Stable” in each case. Further, in [5], the Retention time fell in the range of 30.7 to 32.3 min. In series [6], the Drug uptake entry is recorded as “Active”.

As for `COc1cccc2c1C(=O)c1c(O)c3c(c(O)c1C2=O)C[C@@](O)(/C(C)=N/OCC(=O)N[C@@H](CC(C)C)C(=O)N[C@@H](CCCNC(=N)N)C(=O)N[C@@H](CCCNC(=N)N)C(=O)N[C@@H](Cc1ccc(O)cc1)C(=O)N[C@H](C(=O)N[C@@H](Cc1cnc[nH]1)C(=O)N[C@@H](CC(C)C)C(=O)N[C@@H](C)C(=O)N[C@@H](Cc1ccc(O)cc1)C(=O)N[C@@H](C)C(=O)N[C@H](C(N)=O)[C@@H](C)O)C(C)C)C[C@@H]3O[C@H]1C[C@H](N)[C@H](O)[C@H](C)O1` (X1-LRRYVHLAYAT-NH2), in the series on HT-29 [3], the IC50 was 24.1 to 27.9 µM. In addition, the Drug uptake in [9] is listed as 80%; in [10], “Active”. For the same molecule, the Stability entry in series [4] and in series [7] was “Stable” throughout. The Retention time in [5] fell in the range of 28.6 to 31.3 min.

With `COc1cccc2c1C(=O)c1c(O)c3c(c(O)c1C2=O)C[C@@](O)(/C(C)=N/OCC(=O)N[C@@H](CC(C)C)C(=O)N[C@@H](CCCNC(=N)N)C(=O)N[C@@H](CCCNC(=N)N)C(=O)N[C@@H](Cc1ccc(O)cc1)C(=O)N[C@H](C(=O)N[C@@H](Cc1cnc[nH]1)C(=O)N[C@@H](CC(C)C)C(=O)N[C@@H](Cc1ccc(Cl)cc1)C(=O)N[C@@H](Cc1ccc(O)cc1)C(=O)N[C@@H](C)C(=O)N[C@H](C(N)=O)[C@@H](C)O)C(C)C)C[C@@H]3O[C@H]1C[C@H](N)[C@H](O)[C@H](C)O1` (X1-LRRYVHL[Phe(4-Cl)]YAT-NH2), the Drug metabolism entry in [1] and in series [8] was “Metabolite_Detected” each time. Besides, the solubility result in series [2] is given as “Soluble”. Also, in the series with HT-29 [3], the concentration for half-maximal inhibition (IC50) came out at 3.6 µM. In addition, the Activity result in the series on HT-29 [11] is “Toxic”. Besides, the Stability result in [4] and in series [7] was “Stable” in each case. In series [5], this molecule registered a Retention time of 31.3 to 34 min. Besides, the Drug uptake result in [6] is listed as “Active”.
